In ChEMBL document CHEMBL4014289, “Synthesis and evaluation of a ligand targeting the μ and δ opioid receptors for drug delivery to lung cancer” (Bioorg Med Chem Lett, 2017):
The source made the active and inactive calls. The calls are words filed in the database; no cut-off is given here.

How the values were obtained:
[1] = Displacement of [3H]DADLE from delta opioid receptor in guinea pig brain membrane; assay type: cell membranes, Cavia porcellus
[2] = Antitumor activity against human SQC cells xenografted in nude mouse model assessed as tumor growth inhibition at 0.1 mg/kg administered daily relative to control; assay type: functional; conditions: read-out: TGI
[3] = target: Delta-type opioid receptor (Homo sapiens) (UniProt P41143); assay: Binding affinity to delta opioid receptor (unknown origin) expressed in HEK cells at 10 nM in presence of DOR antagonist […] after 1 hr by confocal microscopic method; assay type: cell-based
Sequence of Delta-type opioid receptor (Homo sapiens) (P41143 whole entry): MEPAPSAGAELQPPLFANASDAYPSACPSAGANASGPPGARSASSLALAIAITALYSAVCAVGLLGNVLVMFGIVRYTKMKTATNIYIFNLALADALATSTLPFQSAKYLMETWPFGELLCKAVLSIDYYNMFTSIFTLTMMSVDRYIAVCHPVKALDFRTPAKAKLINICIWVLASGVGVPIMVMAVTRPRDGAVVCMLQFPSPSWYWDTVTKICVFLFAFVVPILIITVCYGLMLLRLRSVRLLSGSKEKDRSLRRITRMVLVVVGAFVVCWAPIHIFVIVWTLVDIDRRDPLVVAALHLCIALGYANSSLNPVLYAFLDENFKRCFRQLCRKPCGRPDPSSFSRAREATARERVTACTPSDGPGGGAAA
Method in brief: (§1)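 HEK cells transfected to overexpress the δ-opioid receptor were incubated with a rhodamine-labelled naltrexone-derived conjugate for 1 h. They were given the conjugate alone or with a 100-fold higher concentration of naltrindole as competitor. Uptake and internalisation were imaged by confocal microscopy.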

[4] = target: Delta-type opioid receptor (Homo sapiens) (UniProt P41143); assay: Binding affinity to delta opioid receptor (unknown origin) expressed in HEK cells at 10 nM by confocal microscopic method; assay type: cell-based; method in brief: as §1
[5] = target: Mu-type opioid receptor (Homo sapiens) (UniProt P35372); assay: Binding affinity to mu opioid receptor (unknown origin) expressed in HEK cells at 25 nM by confocal microscopic method; assay type: cell-based
Sequence of Mu-type opioid receptor (Homo sapiens) (P35372 whole entry): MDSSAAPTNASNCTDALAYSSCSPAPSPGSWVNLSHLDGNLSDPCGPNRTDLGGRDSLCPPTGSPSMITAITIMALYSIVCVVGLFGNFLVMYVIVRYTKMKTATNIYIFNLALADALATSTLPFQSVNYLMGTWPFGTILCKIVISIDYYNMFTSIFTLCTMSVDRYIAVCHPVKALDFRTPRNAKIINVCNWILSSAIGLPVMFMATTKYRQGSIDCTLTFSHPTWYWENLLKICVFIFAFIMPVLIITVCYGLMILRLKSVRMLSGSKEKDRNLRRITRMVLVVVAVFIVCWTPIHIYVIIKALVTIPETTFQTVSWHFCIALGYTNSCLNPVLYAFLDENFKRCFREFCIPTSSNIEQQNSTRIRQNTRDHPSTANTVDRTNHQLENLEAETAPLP
Method in brief: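 HEK cells transfected to overexpress the μ-opioid receptor were treated with 25 nM rhodamine-labelled naltrexone-derived conjugate for 1 h. […] Cell-associated fluorescence and internalisation were imaged by confocal microscopy.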

[6] = Drug uptake in Nu/Nu mouse skin xenografted with HEK cells expressing delta opioid receptor (unknown origin); assay type: ADME, Zone of skin
Method in brief: (§2)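 Mice carrying HEK xenografts transfected with μ (HEK-mu) or δ (HEK-delta) opioid receptor. […] Mice were sacrificed at 4 h, and organs and tissues were collected and weighed. Radioactivity was counted against a standard tube and expressed as %ID/gram.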

Intestine [7] = assay: Drug uptake in Nu/Nu mouse intestine xenografted with HEK cells expressing delta opioid receptor (unknown origin); assay type: ADME, tissue-based; method in brief: as §2
Spleen = assay: Drug uptake in Nu/Nu mouse spleen xenografted with HEK cells expressing delta opioid receptor (unknown origin); assay type: ADME, tissue-based; method in brief: as §2
Heart = assay: Drug uptake in Nu/Nu mouse heart xenografted with HEK cells expressing delta opioid receptor (unknown origin); assay type: ADME, tissue-based; method in brief: as §2
Liver = assay: Drug uptake in Nu/Nu mouse liver xenografted with HEK cells expressing delta opioid receptor (unknown origin); assay type: ADME, tissue-based; method in brief: as §2
[8] = Drug uptake in Nu/Nu mouse tumor xenografted with HEK cells expressing delta opioid receptor (unknown origin); assay type: ADME, Neoplasm; method in brief: as §2
Kidney [9] = assay: Drug uptake in Nu/Nu mouse kidney xenografted with HEK cells expressing delta opioid receptor (unknown origin); assay type: ADME, tissue-based; method in brief: as §2
[10] = Drug uptake in Nu/Nu mouse skin xenografted with HEK cells expressing mu opioid receptor (unknown origin); assay type: ADME, Zone of skin; method in brief: as §2
Intestine [11] = assay: Drug uptake in Nu/Nu mouse intestine xenografted with HEK cells expressing mu opioid receptor (unknown origin); assay type: ADME, tissue-based; method in brief: as §2
[12] = Drug uptake in Nu/Nu mouse tumor xenografted with HEK cells expressing mu opioid receptor (unknown origin); assay type: ADME, Neoplasm; method in brief: as §2
Kidney [13] = assay: Drug uptake in Nu/Nu mouse kidney xenografted with HEK cells expressing mu opioid receptor (unknown origin); assay type: ADME, tissue-based; method in brief: as §2

SMILES: O=C1CC[C@@]2(O)[C@H]3Cc4ccc(O)c5c4[C@@]2(CCN3CC2CC2)[C@H]1O5 [NALTREXONE]
- Ki [1]: 10.5 nM
- inhibition in vivo at 0.1 mg/kg [2]: 84%

SMILES: CCN(CC)c1ccc2c(-c3ccc(NC(=S)NCCCCCn4cc(-c5ccc(C(=O)N[C@@H]6CC[C@@]7(O)[C@H]8Cc9ccc(O)c%10c9[C@@]7(CCN8CC7CC7)[C@H]6O%10)cn5)nn4)cc3C(=O)O)c3ccc(=[N+](CC)CC)cc-3oc2c1
- Activity [3]: Active
- Activity [4]: Active

SMILES: CCN(CC)c1ccc2c(-c3ccc(NC(=S)NCC(=O)NCC(=O)N[C@@H]4CC[C@@]5(O)[C@H]6Cc7ccc(O)c8c7[C@@]5(CCN6CC5CC5)[C@H]4O8)cc3C(=O)O)c3ccc(=[N+](CC)CC)cc-3oc2c1
- Activity [5]: Active

SMILES: NC(CNC(=O)CCOCCOCCOCCOCCNC(=O)CCC(=O)NCCCCCn1cc(-c2ccc(C(=O)N[C@@H]3CC[C@@]4(O)[C@H]5Cc6ccc(O)c7c6[C@@]4(CCN5CC4CC4)[C@H]3O7)cn2)nn1)C(=O)NCC(N)C(=O)NC(CC(=O)O)C(=O)NC(CS)C(=O)O (stereo partly specified)
- Drug uptake [6]: Active
- Drug uptake (Intestine [7]): Active
- Drug uptake (Spleen): Active
- Drug uptake (Heart): Active
- Drug uptake (Liver): Active
- Drug uptake [8]: Active
- Drug uptake (Kidney [9]): Active

SMILES: NC(CNC(=O)CCOCCOCCOCCOCCNC(=O)CCC(=O)NCC(=O)NCC(=O)N[C@@H]1CC[C@@]2(O)[C@H]3Cc4ccc(O)c5c4[C@@]2(CCN3CC2CC2)[C@H]1O5)C(=O)NC(CC(=O)O)C(=O)NC(CS)C(=O)O (stereo partly specified)
- Drug uptake [10]: Active
- Drug uptake (Intestine [11]): Active
- Drug uptake [12]: Active
- Drug uptake (Kidney [13]): Active
